From PubChem
Shown are actives, neighbours in structure and some others; about 2.4% of the full set was active somewhere.
Neddylation inh – cullin neddylation inhibition. inhibition, % at 25 µM. P61081+Q13564. 360,000 compounds, 0.58% hits. TR-FRET cullin neddylation, biochemical; in the data active means inhibition above about 36%
Rpn11 block – blocks the human proteasome subunit Rpn11; O00487; human 26S proteasome, Ub4-pepOG fluorescence polarization; 20S core pre-blocked with epoxomicin; inhibition, % at 20 µM; 360,000 compounds, 0.59% hits; AID 588493;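 active means inhibition at 20 µM, scaled to each plate's controls, above about 33%, limit read from the data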
Rin1 Abl inh – human Rin1-Abl interaction inhibition | 360,000 compounds, 0.4% hits | inhibition, % at 7.35 µM | AID 588664 | TR-FRET Rin1/Abl binding, biochemical | P00519+Q13671; in the data active means inhibition above about 5%, passing the limit was not always enough
TPT1 inh – C. albicans TPT1 enzyme inhibition | recombinant caTPT1, FP RNA substrate dephosphorylation | inhibition, % at 5 µM | 300,000 compounds, 0.81% hits | AID 1962;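 active means inhibition above the mean of all tested compounds plus 3 SD, set per screening campaign, cut at about 24% in these data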;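 further: plate controls were DMSO alone for no effect and ferristatin control at 100 nM for full effect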
HNF4A DNA FP – change in binding of human HNF4 alpha to DNA. P41235. HNF4a-FITC DNA binding, fluorescence polarization, 1 h. activity change, % at 10 µM. 360,000 compounds, 0.3% hits; in the data active means activity change above about 30%, passing the limit was not always enough
CSN deneddyl inh – inhibitors of human CSN-mediated cullin deneddylation; AID 651999; Purified CSN, SCF-Nedd8-OG deneddylation, fluorescence polarization; Q92905; 360,000 compounds, 0.38% hits; inhibition, % at 12.5 µM;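 active means pattern-corrected inhibition above about 35%, with an unprinted fluorescence ratio check between 0.5 and 1.5, limit read from the data, passing the limit was not always enough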;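 further: 0% = enzyme with substrate and 100% = substrate without enzyme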
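Assay system: purified human Csn5 enzyme expressed in HEK293T cells; measure: % inhibition; also added: SCFSkp2-Nedd8OG substrate at 10 nM final; technique: fluorescence polarization; times: reaction 90 min, room temperature; medium: Tris buffer pH 7.5, NaCl, DTT, Tween-20, trehalose, ovalbumin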
* marks the source's active call; other numbers are inactive results; x = not tested or not shown.

SMILES	Neddylation inh	Rpn11 block	Rin1 Abl inh	TPT1 inh	HNF4A DNA FP	CSN deneddyl inh
N#CC1=C(N)SC(N)=C(C#N)C1c1ccoc1	x	x	x	32*	x	x
CCOC(=O)C1CCN(C(=O)C2CCN(c3ncnc4c3nc3n4CCCCC3)CC2)CC1	10	3	2	-2	0	5
COC(=O)/C(C#N)=C/c1c(N2CCN(c3ccc(OC)cc3)CC2)nc2c(C)cccn2c1=O	6	-5	-8	5	-2	16
Cc1nc2ccc(C(=O)OCC(=O)N(C)c3ccccc3)cc2nc1C	-32	-6	-5	x	1	2
CC1(c2nnc(-c3ccccc3)o2)CC(c2ccncc2)=NO1 (configuration not stated)	-31	-2	1	-2	0	4
COc1ccc(C(C)=O)c(Oc2cc(NN3CCCCC3)c([N+](=O)[O-])cc2[N+](=O)[O-])c1	-46	-2	4	-3	-6	1
O=C(NCc1ccccn1)C(=O)NCC1OCCCN1S(=O)(=O)c1cc(F)ccc1F (configuration not stated)	1	-11	-3	1	0	0
CC(C)(C)N1C(=O)Cc2c1nc(N)c1c(N)nc(N3CCCCC3CO)c(C#N)c21 (configuration not stated)	22	12	20*	2	6	53*
O=C(COc1ccccc1)Nc1sc2c(c1C(=O)NCc1cccnc1)CCCC2	-18	6	-2	2	-12	41*
COc1ccc(C2=NN3C(C2)c2ccccc2OC3c2cccs2)cc1 (configuration not stated)	21	40*	0	9	6	9
COc1ccc(OC)c(/C=C/C(=O)N(C)CC(=O)Nc2ccc(N3CCOCC3)cc2)c1	60*	-1	0	x	-3	-4
CCOC(=O)c1cn2nc(Oc3cccc(C(F)(F)F)c3)ccc2n1	55*	-7	4	-2	1	7
Nc1sc(-c2ccccc2)cc1C(=O)NCCc1ccc(Cl)cc1	2	x	x	x	56*	9
O=[N+]([O-])c1ccc(-c2cn3nc(-c4ccccc4)c(-c4ccccc4)nc3n2)cc1	31	x	-1	17	-7	6
c1ccc(Cn2c(Cn3c(-c4cnccn4)nc4ccccc43)nc3ccccc32)cc1	30	x	x	x	12	1
CCCNC(=O)C1(C)CCCN(C(=O)c2ccc(F)c(Cl)c2)C1 (configuration not stated)	5	1	0	x	-2	2
Cc1ccc2cc(/C=N/NC(=O)c3ccc(F)cc3)c(Cl)nc2c1	-13	8	1	2	1	5
Cc1cccn2c(=O)c(/C=N/O)c(NCc3ccccc3)nc12	43*	-4	-2	1	3	-5
COc1ccc(OC)c(/C=C2\S/C(=N/NC(=O)c3ccc4ccccc4c3)NC2=O)c1	48*	x	-1	7	1	51*
OCC[C@@H]1C[C@H](O)[C@@H](O)[C@@]2(CCCc3ccccc3O2)O1	0	-2	-3	-3	-3	-2
Nc1nc(SCc2ccc(Br)cc2)c2ncn(C3OC(CO)C(O)C3O)c2n1 (configuration not stated)	3	-3	0	x	2	1
CCn1nc(C)c(/C=N/NC(=O)c2ccc3c(c2)c(C)c(C)n3Cc2ccccc2)c1C	40*	10	-2	0	0	1
CCOc1ccc(N(C)S(=O)(=O)c2ccc(C)c(C(=O)Nc3nnc(C4CC4)s3)c2)cc1	6	7	-2	x	-1	6
COCCCNC(=S)N/N=C/c1cccc(OC)c1O	38*	-13	-2	-3	1	3
COc1ccc(CNC(=O)C(=O)NC2CC(C)(C)NC(C)(C)C2)cc1	4	-10	2	-2	138*	4
SMILES	Neddylation inh	Rpn11 block	Rin1 Abl inh	TPT1 inh	HNF4A DNA FP	CSN deneddyl inh
COc1ccc(C(=O)N/C(=C\c2ccc3c(c2)OCO3)C(=O)NCCc2nc3ccccc3[nH]2)cc1	-9	10	-6	-1	-5	-1
Brc1ccc(C=Nc2ccc(Nc3ccccc3)cc2)s1	-28	11	7.2*	6	0	2
NC(=O)CSC1=N/C(=C\c2ccco2)C(=O)N1c1ccc(OC(F)F)cc1	-17	8	2	10	7	14
O=C(CC1C(=O)NCCN1Cc1ccccc1)NCCC1=CCCCC1 (configuration not stated)	17	-3	0	-1	-2	6
COc1cc(/C=N/NC(=O)c2cc(-c3ccco3)nc3ccccc23)cc(OC)c1O	-6	3	-1	2	-1	3
CC(=O)C1=C(C)NC(SCC(N)=O)=C(C#N)C1c1ccco1 (configuration not stated)	0	-4	0	0	0	9
CCCn1c(N)c(N(CCOC)C(=O)c2cc(C)cc(C)c2)c(=O)[nH]c1=O	14	4	0	2	35*	5
CC(C)n1cc(/C=N/Nc2ccc(C(=O)O)cc2)c2ccccc21	43*	-8	0	4	-2	1
O=C(COC(=O)/C=C/c1cc(Br)ccc1F)Nc1ccc2[nH]c(=O)[nH]c2c1	6	-1	2	1	3	6
COc1ccc(CC2(C)OC(c3ccc([N+](=O)[O-])cc3)=NN2C(C)=O)cc1 (configuration not stated)	-30	3	-2	0	2	-8
CCOCCn1c(=O)c2c(nc3n2CC(C)CN3CCc2ccccc2)n(C)c1=O (configuration not stated)	-6	1	5	1	-5	-2
COCCN(C(=O)COC(=O)c1c(-c2ccccc2)noc1C)c1c(N)n(Cc2ccccc2)c(=O)[nH]c1=O	-3	-1	0	-2	1	4
O=C(NCc1ccco1)c1cccc2c1C(=O)c1ccc(N3CCCC3)cc1S2(=O)=O	-25	x	-8	x	52*	16
C[C@H](NS(=O)(=O)c1ccccc1)C(=O)OCC(=O)NC(=O)Nc1ccc2c(c1)OCCO2	5	-2	0	2	-3	1
Cc1cc(C)c(S(=O)(=O)/N=C2/C=C(SCC(=O)O)C(=O)c3ccccc32)cc1C	-18	23	4	x	38*	26
O=c1c2c3nc4ccccc4nc3n(CC3CCCO3)c2ncn1CCc1ccccc1 (configuration not stated)	51*	2	-1	-4	1	2
COc1ccccc1Nc1ccc2c(O)cc(S(=O)(=O)O)cc2c1	46*	37	7	x	-55	27
COCCn1c(=NC(=O)c2sc3ccccc3c2Cl)sc2cc(S(N)(=O)=O)ccc21	-118	-2	-20	-1	3	11
CCOC(=O)C1CCc2c(ccc3ccccc23)N1CCC#N (configuration not stated)	47*	-1	0	x	-2	2
NC(=O)CC(NC(=O)Cc1ccc(Br)cc1)c1ccc(NC2CCN(Cc3ccccc3)CC2)c([N+](=O)[O-])c1 (configuration not stated)	-70	8	-5	1	-4	53*
O=C(c1cccc(Br)c1)N1CCN(c2ccc(N3CCOCC3)nn2)CC1	50*	4	3	1	0	-3
